Reference: article PMC9398548 (European journal of pharmaceutical sciences : official …, 2020)
Where two headings read alike, the source gives them in different places.

Key:
[1] = test system: human colon cancer HT-29 cells; conditions: read-out: antiproliferative IC50, HT-29 cells; ref Bonnet et al., 2014; cited from earlier work
[2] = test system: murine leukemia P-388 cells; conditions: read-out: antiproliferative IC50, P-388 cells; ref Bonnet et al., 2014; cited from earlier work
[3] = test system: human prostate cancer PC-3 cells; conditions: read-out: antiproliferative IC50, PC-3 cells; ref Bonnet et al., 2014; cited from earlier work
K562 cells = test: MTT cytotoxicity assay in K562 cells; format: cell-based; conditions: read-out: K562- IC50
In short: (§1)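 Cells were grown in suspension in RPMI 1640 with 10% FBS and penicillin/streptomycin/amphotericin B at 37 °C under 5% CO2. They were seeded at ~5×10^3 cells/well, kept overnight, then exposed to test compounds diluted in DMSO for 48 h. Cells were pelleted (300 g, 4 °C, 5 min) and washed twice in phosphate buffer. MTT (5 mg/ml stock) was added for 4 h at 37 °C, formazan dissolved in DMSO, and A570 read. Triplicate; IC50 given as mean±SD.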

CEM cells = test: MTT cytotoxicity assay in CEM cells; format: cell-based; conditions: read-out: CEM- IC50, 48 h, Mean±SD, n=3
In short: as §1

HDAC1 = HDAC1 (Homo sapiens, UniProt Q13547); test: HDAC enzyme activity assay, HDAC1; format: biochemical
HDAC4 = HDAC4 (Homo sapiens, UniProt P56524); test: HDAC enzyme activity assay, HDAC4; format: biochemical
In short: (§2)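 Enzymes were recombinant: HDAC8, and the codon-optimised human HDAC4 catalytic domain (pET14b). Serial inhibitor dilutions in 25 mM Tris-HCl, 75 mM KCl, 0.001% Pluronic F-127, pH 8.0 were pre-incubated with enzyme for 1 h at 30 °C. Reaction ran 60 min at 30 °C with 20 μM Boc-Lys(trifluoroacetyl)-AMC and was stopped with 1.7 μM SATFMK. Trypsin (0.4 mg/ml) released AMC; fluorescence read at Ex 350/Em 450 nm. Triplicate; IC50 from dose-response curves.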

HDAC6 = molecular target: T1, HDAC6 (Homo sapiens, UniProt Q9UBN7); test: HDAC enzyme activity assay, HDAC6; format: biochemical
T1 sequence (Q9UBN7 1-1215): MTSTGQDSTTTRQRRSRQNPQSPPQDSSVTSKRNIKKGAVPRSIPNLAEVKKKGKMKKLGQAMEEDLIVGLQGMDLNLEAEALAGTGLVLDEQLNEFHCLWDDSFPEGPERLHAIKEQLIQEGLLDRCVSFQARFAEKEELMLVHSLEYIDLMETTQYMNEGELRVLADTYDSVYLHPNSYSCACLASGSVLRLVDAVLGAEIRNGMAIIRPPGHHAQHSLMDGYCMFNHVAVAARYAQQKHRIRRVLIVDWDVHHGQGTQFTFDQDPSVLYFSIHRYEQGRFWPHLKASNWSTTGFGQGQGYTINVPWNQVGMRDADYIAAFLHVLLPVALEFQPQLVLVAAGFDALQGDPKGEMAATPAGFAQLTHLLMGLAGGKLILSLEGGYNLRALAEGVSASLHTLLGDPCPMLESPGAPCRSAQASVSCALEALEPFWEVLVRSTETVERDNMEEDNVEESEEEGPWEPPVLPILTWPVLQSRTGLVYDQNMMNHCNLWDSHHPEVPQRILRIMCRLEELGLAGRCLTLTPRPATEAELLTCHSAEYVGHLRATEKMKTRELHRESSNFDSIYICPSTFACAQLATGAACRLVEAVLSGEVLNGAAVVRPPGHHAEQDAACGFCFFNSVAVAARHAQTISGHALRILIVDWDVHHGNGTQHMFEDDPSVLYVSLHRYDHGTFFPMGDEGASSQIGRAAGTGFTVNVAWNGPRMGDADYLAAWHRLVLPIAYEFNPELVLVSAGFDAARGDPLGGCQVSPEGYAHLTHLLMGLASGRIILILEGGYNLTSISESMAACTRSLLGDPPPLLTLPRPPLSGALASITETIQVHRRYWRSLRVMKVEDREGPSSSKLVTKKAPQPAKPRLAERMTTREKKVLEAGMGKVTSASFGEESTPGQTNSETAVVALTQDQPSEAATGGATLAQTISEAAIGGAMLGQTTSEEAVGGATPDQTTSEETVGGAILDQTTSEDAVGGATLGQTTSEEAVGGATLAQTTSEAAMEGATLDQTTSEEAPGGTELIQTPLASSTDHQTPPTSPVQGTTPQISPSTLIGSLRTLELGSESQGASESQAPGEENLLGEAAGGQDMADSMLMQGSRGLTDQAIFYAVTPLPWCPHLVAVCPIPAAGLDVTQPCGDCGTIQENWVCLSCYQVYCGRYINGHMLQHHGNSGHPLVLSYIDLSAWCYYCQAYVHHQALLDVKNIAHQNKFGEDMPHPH

HDAC8 = molecular target: T2, HDAC8 (Homo sapiens, UniProt Q9BY41); test: HDAC enzyme activity assay, HDAC8; format: biochemical; conditions: for HDAC-8 relative enzyme activity: primary screening at 50 μM
T2 sequence (Q9BY41 1-377): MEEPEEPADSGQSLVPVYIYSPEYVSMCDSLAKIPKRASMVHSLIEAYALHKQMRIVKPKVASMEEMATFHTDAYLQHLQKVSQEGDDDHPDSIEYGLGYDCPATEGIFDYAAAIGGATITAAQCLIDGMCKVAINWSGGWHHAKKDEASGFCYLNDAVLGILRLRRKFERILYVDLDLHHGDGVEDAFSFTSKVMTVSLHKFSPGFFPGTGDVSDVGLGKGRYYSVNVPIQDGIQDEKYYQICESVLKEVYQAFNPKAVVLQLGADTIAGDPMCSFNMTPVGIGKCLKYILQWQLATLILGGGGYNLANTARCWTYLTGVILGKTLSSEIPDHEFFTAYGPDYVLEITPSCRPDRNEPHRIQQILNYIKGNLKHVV
In short: as §2

[4] = read-out: HDAC1 IC50, Means ±SD, n=3
[5] = read-out: HDAC4 IC50, Means ±SD, n=3
[6] = read-out: HDAC6 IC50, Means ±SD, n=3
[7] = read-out: HDAC8 IC50, Means ±SD, n=3

Chain of HDAC4 (P56524 655-1084 limits assumed): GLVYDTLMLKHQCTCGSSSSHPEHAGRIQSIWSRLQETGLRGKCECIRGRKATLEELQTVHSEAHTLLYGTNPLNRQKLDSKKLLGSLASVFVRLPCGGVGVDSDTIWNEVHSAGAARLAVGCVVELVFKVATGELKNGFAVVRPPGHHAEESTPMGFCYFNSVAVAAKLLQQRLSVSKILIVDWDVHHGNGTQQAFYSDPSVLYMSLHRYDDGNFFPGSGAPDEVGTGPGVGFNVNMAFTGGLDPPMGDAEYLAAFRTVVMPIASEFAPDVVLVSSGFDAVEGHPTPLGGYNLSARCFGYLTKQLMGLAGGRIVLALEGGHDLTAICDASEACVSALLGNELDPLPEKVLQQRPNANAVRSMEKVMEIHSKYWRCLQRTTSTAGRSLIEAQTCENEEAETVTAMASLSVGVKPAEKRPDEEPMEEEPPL
Chain of HDAC1 (Q13547 whole entry, species assumed): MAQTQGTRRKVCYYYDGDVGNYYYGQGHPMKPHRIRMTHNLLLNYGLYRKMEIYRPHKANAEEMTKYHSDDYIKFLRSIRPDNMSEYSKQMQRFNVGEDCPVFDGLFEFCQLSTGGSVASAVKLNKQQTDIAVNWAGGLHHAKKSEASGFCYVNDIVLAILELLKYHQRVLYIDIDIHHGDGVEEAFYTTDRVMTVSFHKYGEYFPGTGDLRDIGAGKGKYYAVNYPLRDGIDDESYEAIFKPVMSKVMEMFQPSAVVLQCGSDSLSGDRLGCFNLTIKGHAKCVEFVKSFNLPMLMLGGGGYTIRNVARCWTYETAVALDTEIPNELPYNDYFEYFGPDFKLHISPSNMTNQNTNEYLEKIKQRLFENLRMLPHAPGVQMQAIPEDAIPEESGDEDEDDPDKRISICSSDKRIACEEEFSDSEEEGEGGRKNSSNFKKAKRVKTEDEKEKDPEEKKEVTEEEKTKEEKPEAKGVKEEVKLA

Question: With `O=C1C[C@@H]2/C(=C(O)\C=C\c3ccccc3)C(=O)C=C[C@@H]2O1` [(+)-Cryptocaryone] as the compound, how does the IC50 [1] read?
Answer: 0.32 µM

Question: What about the IC50 [2] of the same compound?
Answer: 0.04 µM

Question: What about the IC50 [3] of the same compound?
Answer: 1.6 µM

Question: Which results are given for `O=C(CN1C(=O)SC(=Cc2ccc(Br)cc2)C1=O)Nc1ccc(Cl)cc1C(F)(F)F` [Compound G1, 2-[5-(4-Bromobenzylidene)-2,4-dioxo-thiazolidin-3-yl]-N-(4-chloro-2-trifluromethylphenyl) acetamide]?
Answer: IC50 (K562 cells; MTT, 48 h, Mean±SD, n=3): 24 ± 0.58 µM; IC50 (CEM cells): 25.1 ± 1.84 µM; IC50 (HDAC1; [4]): > 50 µM; IC50 (HDAC4; [5]): > 50 µM; IC50 (HDAC6; [6]): 16 ± 2 µM; HDAC-8 relative enzyme activity (HDAC8): < 50%; IC50 (HDAC8; [7]): 20 ± 3 µM

Question: What does the source list for `Cc1ccc(C=C2SC(=O)N(CC(=O)Nc3ccc(Cl)cc3C(F)(F)F)C2=O)cc1C` [Compound G3, N-(4-Chloro-2-trifluoromethylphenyl)-2-[5-(3,4-dimethylbenzylidene)-2,4-dioxothiazolidin-3-yl] acetamide]?
Answer: IC50 (K562 cells; MTT, 48 h, Mean±SD, n=3): 26.4 ± 3.07 µM; IC50 (CEM cells): 25.9 ± 2.95 µM; IC50 (HDAC1; [4]): > 50 µM; IC50 (HDAC4; [5]): > 50 µM; IC50 (HDAC6; [6]): 17 ± 2 µM; HDAC-8 relative enzyme activity (HDAC8): < 50%; IC50 (HDAC8; [7]): 16 ± 2 µM

Question: Which IC50 (K562 cells; Homo sapiens, K562, 48 h) does the source give for `Cc1ccc(C=C2SC(=O)N(CC(=O)Nc3ccc(Cl)cc3C(F)(F)F)C2=O)cc1` [Compound G11, N-(4-Chloro-2-trifluoromethylphenyl)-2-[5-(4-methylbenzylidene)-2,4-dioxothiazolidin-3-yl]acetamide] here?
Answer: 34.6 ± 3.57 µM

Question: What about the IC50 (HDAC1) of the same compound?
Answer: 31 ± 1.1 µM

Question: What about the IC50 (HDAC4) of the same compound?
Answer: > 50 µM

Question: And the IC50 (HDAC6)?
Answer: 14 ± 3 µM

Question: And the IC50 (HDAC8)?
Answer: 18 ± 2 µM

Question: And the “HDAC-8 relative enzyme activity” value (HDAC8)?
Answer: < 50%

Question: With `O=C(CN1C(=O)SC(=Cc2ccccc2)C1=O)Nc1ccc(Cl)cc1C(F)(F)F` [Compound G13, 2-[5-Benzylidene-2,4-dioxothiazolidin-3-yl]-N-(4-chloro-2-trifluoromethylphenyl)acetamide] as the compound, how does the IC50 (K562 cells; Homo sapiens, K562, 48 h) read?
Answer: 41.7 ± 3.9 µM

Question: What about the IC50 (HDAC1) of the same compound?
Answer: > 50 µM

Question: And the IC50 (HDAC4)?
Answer: > 50 µM

Question: And the IC50 (HDAC6)?
Answer: 42 µM

Question: And the IC50 (HDAC8)?
Answer: 11 ± 1 µM

Question: And the “HDAC-8 relative enzyme activity” value (HDAC8)?
Answer: < 50%
